The values below come from ChEMBL document CHEMBL3763091, “Design, synthesis, and docking studies of afatinib analogs bearing cinnamamide moiety as potent EGFR inhibitors” (Bioorg Med Chem, 2016).

Experiment [1] is described as follows: Cytotoxicity against human PC3 cells after 72 hrs by MTT assay. Type of experiment: functional, cell-based, PC-3. The method in brief:
(§1)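 Cells were grown in MEM with 10% FBS. About 4 × 10³ cells per well were seeded and held 24 h at 37 °C in 5% CO₂, then exposed to compound at the indicated final concentrations for 72 h. MTT was added at 5 µg/mL final for 4 h at 37 °C, and formazan was dissolved in DMSO. Absorbance was read at 492 nm against 630 nm reference. Each compound was tested three times per line, and IC₅₀ values were averaged.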

Experiment [2] concerns MCF7. In words: Cytotoxicity against human MCF7 cells after 72 hrs by MTT assay. Type of experiment: functional, cell-based. The method in brief: as §1
A general note: Tetrazolium assays rely on reduction of a dye to a coloured formazan, in cell work by metabolically active cells.

Experiment [3] relates to A549. Briefly: Cytotoxicity against human A549 cells after 72 hrs by MTT assay. It counts as functional, cell-based. The method in brief: as §1
Experiment [4] deals with HeLa. In words: Cytotoxicity against human HeLa cells after 72 hrs by MTT assay. Type of experiment: functional, cell-based. The method in brief:
as §1

Experiment [5] has as its target Vascular endothelial growth factor receptor 2 (Homo sapiens, UniProt P35968). Briefly: Inhibition of VEGFR2 (unknown origin) using FAM-labeled peptide as substrate preincubated for 10 mins followed by addition of substrate by mobility shift assay. The method in brief:
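Mobility-shift kinase assay. Compounds were serially diluted in 100% DMSO and combined with enzyme for 10 min at room temperature. FAM-labeled peptide plus ATP was then added and incubated at 28 °C. The reaction was stopped with EDTA-containing buffer. Conversion was read on Caliper, and % inhibition = (max − conversion)/(max − min) × 100. IC₅₀ was averaged from at least two experiments.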

For experiment [6], the target named is Epidermal growth factor receptor (Homo sapiens, UniProt P00533). In words: Inhibition of EGFR (unknown origin) using FAM-labeled peptide as substrate preincubated for 10 mins followed by addition of substrate by mobility shift assay.
The nature of experiment [7]: Cytotoxicity against human NSCLC cells. It counts as functional, cell-based.
[8] abbreviates: Homo sapiens, PC-3, 72 h, read-out: IC50.
The mark [9] stands for this setting: Homo sapiens, MCF7, 72 h, read-out: IC50.
[10] abbreviates: Homo sapiens, A549, 72 h, read-out: IC50.

Molecules are shown by their SMILES.

Sequence of Vascular endothelial growth factor receptor 2 (P35968 whole entry): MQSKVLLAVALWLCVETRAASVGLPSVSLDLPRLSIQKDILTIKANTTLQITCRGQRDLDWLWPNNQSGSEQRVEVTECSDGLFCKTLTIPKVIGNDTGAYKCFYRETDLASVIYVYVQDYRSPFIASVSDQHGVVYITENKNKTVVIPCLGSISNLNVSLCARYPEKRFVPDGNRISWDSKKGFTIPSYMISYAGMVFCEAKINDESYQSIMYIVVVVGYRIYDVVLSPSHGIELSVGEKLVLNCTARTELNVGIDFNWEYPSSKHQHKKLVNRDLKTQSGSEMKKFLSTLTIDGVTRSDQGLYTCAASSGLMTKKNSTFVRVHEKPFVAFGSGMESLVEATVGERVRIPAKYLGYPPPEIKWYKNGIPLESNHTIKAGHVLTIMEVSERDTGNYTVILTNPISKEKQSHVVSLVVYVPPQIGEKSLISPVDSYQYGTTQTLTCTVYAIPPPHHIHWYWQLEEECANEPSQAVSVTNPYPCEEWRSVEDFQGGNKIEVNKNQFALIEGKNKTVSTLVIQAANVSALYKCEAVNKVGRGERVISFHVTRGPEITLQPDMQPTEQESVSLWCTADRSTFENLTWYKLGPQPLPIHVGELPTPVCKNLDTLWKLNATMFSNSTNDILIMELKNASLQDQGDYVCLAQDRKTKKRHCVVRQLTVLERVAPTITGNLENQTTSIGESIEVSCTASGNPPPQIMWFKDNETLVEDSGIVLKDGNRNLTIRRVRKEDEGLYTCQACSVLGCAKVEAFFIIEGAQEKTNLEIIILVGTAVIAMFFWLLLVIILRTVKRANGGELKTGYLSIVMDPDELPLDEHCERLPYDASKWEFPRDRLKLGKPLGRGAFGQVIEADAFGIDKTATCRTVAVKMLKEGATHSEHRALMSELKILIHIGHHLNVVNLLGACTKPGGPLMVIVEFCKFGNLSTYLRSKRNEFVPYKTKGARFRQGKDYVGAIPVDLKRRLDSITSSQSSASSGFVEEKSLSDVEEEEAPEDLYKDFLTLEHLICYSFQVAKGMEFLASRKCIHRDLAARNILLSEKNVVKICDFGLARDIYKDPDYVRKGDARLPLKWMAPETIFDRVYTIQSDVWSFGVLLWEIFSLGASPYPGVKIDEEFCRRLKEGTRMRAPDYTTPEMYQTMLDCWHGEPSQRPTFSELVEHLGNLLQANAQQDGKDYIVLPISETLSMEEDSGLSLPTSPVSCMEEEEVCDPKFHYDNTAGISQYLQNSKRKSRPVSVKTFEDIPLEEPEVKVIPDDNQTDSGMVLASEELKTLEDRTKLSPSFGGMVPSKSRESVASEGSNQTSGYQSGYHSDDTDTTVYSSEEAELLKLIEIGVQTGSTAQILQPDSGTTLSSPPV
Sequence of Epidermal growth factor receptor (P00533 whole entry): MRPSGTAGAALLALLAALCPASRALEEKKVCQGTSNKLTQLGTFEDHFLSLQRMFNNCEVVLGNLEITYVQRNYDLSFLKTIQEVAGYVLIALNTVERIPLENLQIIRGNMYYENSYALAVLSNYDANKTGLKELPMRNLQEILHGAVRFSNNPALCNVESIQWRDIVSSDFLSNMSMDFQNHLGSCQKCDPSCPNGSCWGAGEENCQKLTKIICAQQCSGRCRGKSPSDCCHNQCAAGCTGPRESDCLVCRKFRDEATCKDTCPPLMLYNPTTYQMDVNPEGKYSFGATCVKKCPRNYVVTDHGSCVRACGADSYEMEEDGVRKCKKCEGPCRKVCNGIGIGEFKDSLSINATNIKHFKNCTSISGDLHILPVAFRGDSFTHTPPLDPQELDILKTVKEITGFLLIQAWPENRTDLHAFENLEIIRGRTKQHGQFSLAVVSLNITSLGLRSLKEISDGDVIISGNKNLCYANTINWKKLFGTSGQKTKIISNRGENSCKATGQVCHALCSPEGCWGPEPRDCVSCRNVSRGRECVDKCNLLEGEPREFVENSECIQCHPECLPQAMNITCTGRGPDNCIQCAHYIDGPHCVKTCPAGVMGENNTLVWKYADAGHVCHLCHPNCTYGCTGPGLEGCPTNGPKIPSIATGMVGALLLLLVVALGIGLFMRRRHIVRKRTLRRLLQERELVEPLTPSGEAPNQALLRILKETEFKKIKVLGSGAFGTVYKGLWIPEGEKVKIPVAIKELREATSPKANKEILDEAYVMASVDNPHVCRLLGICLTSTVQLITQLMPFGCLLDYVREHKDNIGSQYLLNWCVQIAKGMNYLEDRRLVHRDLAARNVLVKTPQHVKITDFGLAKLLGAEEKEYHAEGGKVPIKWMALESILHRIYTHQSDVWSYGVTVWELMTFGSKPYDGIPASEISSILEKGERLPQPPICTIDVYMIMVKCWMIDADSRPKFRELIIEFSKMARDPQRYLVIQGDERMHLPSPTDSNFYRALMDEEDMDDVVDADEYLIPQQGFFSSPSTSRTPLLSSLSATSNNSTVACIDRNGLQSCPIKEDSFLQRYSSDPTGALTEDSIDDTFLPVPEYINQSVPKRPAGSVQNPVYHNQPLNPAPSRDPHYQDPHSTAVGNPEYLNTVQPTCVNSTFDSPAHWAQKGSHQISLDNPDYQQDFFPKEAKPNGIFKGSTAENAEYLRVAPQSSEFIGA

For the molecule `O=C(/C=C/c1ccc(F)cc1Cl)Nc1cc2c(Nc3ccc(F)c(Cl)c3)ncnc2cc1O[C@H]1CCOC1`, the IC50 in experiment [1] (setting [8]) came to 7.15 µM; in experiment [2] (setting [9]), 26.2 µM; in experiment [3] (setting [10]), 5.19 µM; in experiment [4] it was 37.5 µM.
As for `N#Cc1ccc(/C=C/C(=O)Nc2cc3c(Nc4ccc(F)c(Cl)c4)ncnc3cc2O[C@H]2CCOC2)cc1`, the IC50 in experiment [1] (setting [8]) is 36.6 µM; in experiment [2] (setting [9]), 9.83 µM; in experiment [3] (a549) it was “Not Active”.
Take `COc1cc2ncnc(Nc3ccc(F)c(Cl)c3)c2cc1NC(=O)/C=C/c1ccc(C#N)cc1`: the IC50 entry in experiment [1] (pc-3), in experiment [2] (mcf7) and in experiment [3] (a549) was “Not Active” each time.
With `COc1cc(/C=C/C(=O)Nc2cc3c(Nc4ccc(F)c(Cl)c4)ncnc3cc2OC)cc(OC)c1`, the IC50 entry in experiment [1] (pc-3) is “Not Active”; in experiment [2] (setting [9]), 38.5 µM; in experiment [3] (a549), “Not Active”.
Regarding `O=C(/C=C/c1cc(Br)c(O)c(Br)c1)Nc1cc2c(Nc3ccc(F)c(Cl)c3)ncnc2cc1O[C@H]1CCOC1`, the IC50 was 25.5 µM in experiment [1] (setting [8]), 30.6 µM in experiment [2] (setting [9]), 28.8 µM in experiment [3] (setting [10]) and 27.7 µM in experiment [4].
With `COc1ccc(OC)c(/C=C/C(=O)Nc2cc3c(Nc4ccc(F)c(Cl)c4)ncnc3cc2OC)c1`, the values for the IC50 in experiment [1] (setting [8]), in experiment [2] (setting [9]) and in experiment [3] (setting [10]) were 28.6 µM, 34.2 µM and 11.2 µM, respectively.
Regarding `COc1cc2ncnc(Nc3ccc(F)c(Cl)c3)c2cc1NC(=O)/C=C/c1ccccc1[N+](=O)[O-]`, the values for the IC50 in experiment [1] (setting [8]), in experiment [2] (setting [9]) and in experiment [3] (setting [10]) were 14.3 µM, 36.5 µM and 33.2 µM, respectively.
With `COc1ccc(OC)c(/C=C/C(=O)Nc2cc3c(Nc4ccc(F)c(Cl)c4)ncnc3cc2O[C@H]2CCOC2)c1`, the IC50 in experiment [1] (setting [8]) amounted to 8.73 µM; in experiment [2] (setting [9]), 36.3 µM; in experiment [3] (setting [10]) it was 7.3 µM; in experiment [4], 26.8 µM.
For the molecule `COc1cc2ncnc(Nc3ccc(F)c(Cl)c3)c2cc1NC(=O)/C=C/c1ccc(F)cc1Cl`, the IC50 is 32.7 µM in experiment [1] (setting [8]), “Not Active” in experiment [2] (mcf7) and “Not Active” in experiment [3] (a549).
With `COc1cc2ncnc(Nc3ccc(F)c(Cl)c3)c2cc1NC(=O)/C=C/c1cc(OC)c(OC)c(OC)c1`, the IC50 in experiment [1] (setting [8]) was 38.2 µM; in experiment [2] (mcf7), “Not Active”; in experiment [3] (a549), “Not Active”.
`COc1cc(/C=C/C(=O)Nc2cc3c(Nc4ccc(F)c(Cl)c4)ncnc3cc2O[C@H]2CCOC2)cc(OC)c1OC`: the IC50 in experiment [1] (setting [8]) turned out to be 20.5 µM; in experiment [2] (setting [9]) it was 28.4 µM; in experiment [3] (setting [10]) it was 4.15 µM; in experiment [4], 24.5 µM.
Consider `COc1cc(/C=C/C(=O)Nc2cc3c(Nc4ccc(F)c(Cl)c4)ncnc3cc2O[C@H]2CCOC2)cc(OC)c1O`, for which the IC50 was found to be 26.5 µM in experiment [1] (setting [8]), 30.5 µM in experiment [2] (setting [9]), 26.9 µM in experiment [3] (setting [10]) and 27.4 µM in experiment [4].
In the case of `O=C(/C=C/c1cccc(Cl)c1Cl)Nc1cc2c(Nc3ccc(F)c(Cl)c3)ncnc2cc1O[C@H]1CCOC1`, the IC50 turned out to be 27.5 µM in experiment [1] (setting [8]), 30.1 µM in experiment [2] (setting [9]), 23.2 µM in experiment [3] (setting [10]) and 30.5 µM in experiment [4].
On to `COc1ccc(/C=C/C(=O)Nc2cc3c(Nc4ccc(F)c(Cl)c4)ncnc3cc2OC)cc1`, for which the IC50 result in experiment [1] (pc-3), in experiment [2] (mcf7) and in experiment [3] (a549) was “Not Active” in each case.
For `COc1ccc(/C=C/C(=O)Nc2cc3c(Nc4ccc(F)c(Cl)c4)ncnc3cc2O[C@H]2CCOC2)c(OC)c1OC`, the IC50 stood at 0.478 µM in experiment [5]; 0.0036 µM in experiment [6]; 7.67 µM in experiment [1] (setting [8]); 4.65 µM in experiment [2] (setting [9]); 0.07 µM in experiment [3] (setting [10]); 4.83 µM in experiment [4].
With `O=C(/C=C/c1ccc([N+](=O)[O-])cc1)Nc1cc2c(Nc3ccc(F)c(Cl)c3)ncnc2cc1O[C@H]1CCOC1`, the IC50 in experiment [1] (setting [8]) came out at 22.8 µM; in experiment [2] (setting [9]), 26.7 µM; in experiment [3] (setting [10]), 12 µM; in experiment [4], 27.4 µM.
For `O=C(/C=C/c1ccc(Br)cc1)Nc1cc2c(Nc3ccc(F)c(Cl)c3)ncnc2cc1O[C@H]1CCOC1`, the IC50 in experiment [1] (setting [8]) came out at 28.2 µM; in experiment [2] (setting [9]) it was 32.4 µM; in experiment [3] (setting [10]), 35.3 µM; in experiment [4] it was 27.4 µM.
In the case of `COc1ccc(/C=C/C(=O)Nc2cc3c(Nc4ccc(F)c(Cl)c4)ncnc3cc2O[C@H]2CCOC2)cc1`, the IC50 in experiment [5] is 0.886 µM; in experiment [6] it was 0.0091 µM; in experiment [1] (setting [8]), 2.24 µM; in experiment [2] (setting [9]), 5.07 µM; in experiment [3] (setting [10]), 3.05 µM; in experiment [4], 34.6 µM.
Consider `COc1ccc(/C=C/C(=O)Nc2cc3c(Nc4ccc(F)c(Cl)c4)ncnc3cc2O[C@H]2CCOC2)c(OC)c1`, for which the IC50 in experiment [1] (setting [8]) came out at 2.76 µM; in experiment [2] (setting [9]) it was 28.6 µM; in experiment [3] (setting [10]) it was 9.35 µM; in experiment [4] it was 26.4 µM.
With `COc1ccc(/C=C/C(=O)Nc2cc3c(Nc4ccc(F)c(Cl)c4)ncnc3cc2OC)c(OC)c1`, the IC50 in experiment [1] (setting [8]) amounted to 38.5 µM; in experiment [2] (setting [9]), 36.6 µM; in experiment [3] (setting [10]), 33.2 µM.
For the molecule `CN(C)C/C=C/C(=O)Nc1cc2c(Nc3ccc(F)c(Cl)c3)ncnc2cc1O[C@H]1CCOC1` [AFATINIB], the IC50 in experiment [7] is 0.0005 µM; in experiment [1] (setting [8]), 4.1 µM; in experiment [2] (setting [9]), 5.83 µM; in experiment [3] (setting [10]), 0.05 µM; in experiment [4], 6.81 µM.
For `O=C(/C=C/c1ccccc1[N+](=O)[O-])Nc1cc2c(Nc3ccc(F)c(Cl)c3)ncnc2cc1O[C@H]1CCOC1`, the IC50 in experiment [1] (setting [8]) amounted to 7.76 µM; in experiment [2] (setting [9]), 28.4 µM; in experiment [3] (setting [10]) it was 8.82 µM; in experiment [4] it was 29.6 µM.
On to `COc1cc(/C=C/C(=O)Nc2cc3c(Nc4ccc(F)c(Cl)c4)ncnc3cc2O[C@H]2CCOC2)cc(OC)c1`, for which the IC50 in experiment [1] (setting [8]) came to 25.6 µM; in experiment [2] (setting [9]), 30.3 µM; in experiment [3] (setting [10]), 10.8 µM; in experiment [4], 34.2 µM.

By IC50 is commonly meant the concentration that inhibits the measured activity by half.
